Tested on: Rattus norvegicus
Experiment: Antiinflammatory activity in albino rat assessed as inhibition of LPS-induced TSG-14 production at 30 mg/kg, po administered 30 mins before LPS challenge measured after 4 to 6 hrs by ELISA relative to control
Format: functional
How it was run: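 Male albino rats (~200 g), three per group, dosed orally with compound suspended in 0.5% carboxymethylcellulose. LPS (Escherichia coli B055/B5, 0.1 mg/kg ip) was given 30 min after dosing. Sera were collected 4-6 h after LPS and assayed in duplicate by sandwich ELISA for rat PTX3/TSG-14 (detection limit <0.02 ng/mL). Percent inhibition was taken against an untreated LPS control, as mean ± S.E.M. (n = 3).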

| SMILES | inhibition in vivo at 30 mg/kg [%] |
| --- | --- |
| N=c1sc(=S)[nH]c2c1cc(-c1ccccc1)n2-c1ccccc1 | 0 |
| N=c1sc(=S)[nH]c2c1cc(-c1ccc(Cl)cc1)n2-c1ccccc1 | 2 |
| Cc1ccc(-c2cc3c(=N)sc(=S)[nH]c3n2-c2ccccc2)cc1 | 0 |
| N=c1sc(=S)[nH]c2c1cc(-c1ccc(Br)cc1)n2-c1ccccc1 | 44 |
| CCSc1nc2c(cc(-c3ccccc3)n2-c2ccccc2)c(=N)s1 | 0 |
| CCSc1nc2c(cc(-c3ccc(Cl)cc3)n2-c2ccccc2)c(=N)s1 | 1 |
| CCSc1nc2c(cc(-c3ccc(C)cc3)n2-c2ccccc2)c(=N)s1 | 0 |
| CCSc1nc2c(cc(-c3ccc(Br)cc3)n2-c2ccccc2)c(=N)s1 | 1 |
| CCC(C)Sc1nc2c(cc(-c3ccccc3)n2-c2ccccc2)c(=N)s1 (stereo not given) | 50 |
| CCC(C)Sc1nc2c(cc(-c3ccc(Cl)cc3)n2-c2ccccc2)c(=N)s1 (stereo not given) | 2 |
| CCC(C)Sc1nc2c(cc(-c3ccc(C)cc3)n2-c2ccccc2)c(=N)s1 (stereo not given) | 2 |
| CCC(C)Sc1nc2c(cc(-c3ccc(Br)cc3)n2-c2ccccc2)c(=N)s1 (stereo not given) | 70 |
| CCn1c(=S)[nH]c2c(cc(-c3ccccc3)n2-c2ccccc2)c1=N | 65 |
| CCn1c(=S)[nH]c2c(cc(-c3ccc(Cl)cc3)n2-c2ccccc2)c1=N | 61 |
| CCn1c(=S)[nH]c2c(cc(-c3ccc(C)cc3)n2-c2ccccc2)c1=N | 60 |
| CCn1c(=S)[nH]c2c(cc(-c3ccc(Br)cc3)n2-c2ccccc2)c1=N | 80 |
| N=c1c2cc(-c3ccccc3)n(-c3ccccc3)c2[nH]c(=S)n1N | 23 |
| N=c1c2cc(-c3ccc(Cl)cc3)n(-c3ccccc3)c2[nH]c(=S)n1N | 0 |
| Cc1ccc(-c2cc3c(=N)n(N)c(=S)[nH]c3n2-c2ccccc2)cc1 | 0 |
| N=c1c2cc(-c3ccc(Br)cc3)n(-c3ccccc3)c2[nH]c(=S)n1N | 33 |
